Series [1] can be described thus: Solution stability in PBS buffer. The format is physicochemical. The settings on record: PBS buffer at pH 6.
Another series concerns C. albicans SN250. Nature of the series: Erg extraction experiment. It is filed as cell-based, Candida albicans. Particulars: C. albicans SN250, compound at 5 μM.
For series [2] the following is noted: ITC, Erg-containing LUVs; AmB–Erg binding data reported earlier; cited from earlier work. On the technique in general: In ITC the heat of successive injections is recorded.
The test system of another series is SH-SY5Y neural cells. In words: Cell viability assay. It is filed as cell-based, human. Particulars: up to highest concentration tested 50 μM. Summed up: (§1)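 Cells grown in complete MEM with FBS, Pen-Strep and non-essential amino acids at 37 °C, 5% CO2. Trypsinized cells were adjusted to 5 × 10^5 cells ml−1, seeded at 10^4 cells per well, and held 3 h at 37 °C. Compound was then added at 0.5–50 μM final in 1% DMSO, with DMSO and puromycin controls, for 24 h. alamarBlue was read after 3 h (ex 537/em 585 nm). Triplicate; average of three experiments.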

Series [3] is described as follows: ITC with Erg-containing large unilamellar vesicles. The format is binding. The settings on record: ITC heat exchange.
Series [4] is described as follows: ITC with Chol-containing large unilamellar vesicles. It is filed as binding. Particulars: ITC heat exchange.
The test system of the next series is human red blood cells. Nature of the series: Red blood cell lysis / permeabilization. The format is cell-based. The settings on record: up to highest concentration tested 500 μM.
Series [5] is described as follows: Renal toxicity in mice, 24 h post single IV dose. The format is in vivo, female CD-1 mice.
Another series relates to Aspergillus fumigatus 91. In words: MIC assay. It is filed as cell-based.
The subject of another series is H9c2 myocardial cells. Nature of the series: Cell viability assay. It is filed as cell-based, rat. Particulars: up to highest concentration tested 50 μM. Summed up:
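Rat myocardial cells maintained in complete DMEM with FBS, Pen-Strep and non-essential amino acids, 37 °C, 5% CO2. After trypsinization, cells at 5 × 10^5 cells ml−1 were seeded at […] and rested 3 h. Compound was given at 0.5–50 μM final (1% DMSO) for 24 h, with DMSO and puromycin controls. alamarBlue was added 3 h, then fluorescence read at 537/585 nm. Triplicate; mean of three experiments.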

Another series concerns K562 cells. In words: Cell viability assay. It is filed as cell-based, human. Particulars: up to highest concentration tested 50 μM. Summed up:
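Suspension cells grown in complete IMDM with FBS and Pen-Strep at 37 °C, 5% CO2. Without trypsinization, suspension was adjusted to 12.5 × 10^5 cells ml−1 and held 3 h at 37 °C before compound. Exposure was 0.5–50 μM final in 1% DMSO, with DMSO and puromycin controls, for 24 h. Viability was by alamarBlue fluorescence after 3 h (ex 537/em 585 nm). Triplicate; average of three experiments.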

The next series relates to HepG2 liver cells. Nature of the series: Cell viability assay. The format is cell-based, human. The settings on record: up to highest concentration tested 50 μM. Summed up:
as §1

Series [6] relates to primary human renal proximal tubule epithelial cells. Nature of the series: Cell viability assay. The format is cell-based. The settings on record: up to highest concentration tested 50 μM.
The next series concerns Candida krusei. In words: MIC assay. It is filed as cell-based.

This is an account of results in article PMC10883201 (Nature, 2023).

As usually defined, the MIC is the lowest concentration found to suppress growth. Lower therefore signals a more susceptible organism.

Converted amounts (≈) assume the structure as drawn.

In the case of `CC1C=CC=CC=CC=CC=CC=CC=CC(OC2CC(N)C(O)C(C)O2)CC2OC(O)(CC(O)CC(O)C(O)CCC(O)CC(O)CC(=O)OC(C)C(C)C1O)CC(O)C2C(=O)O` (stereo not shown) [C2′deOAmB], the solution stability result in series [1] is reported as “unstable”.
Turning to `C[C@@H]1[C@H](O)[C@@H](C)/C=C/C=C/C=C/C=C/C=C/C=C/C=C/[C@H](O[C@@H]2O[C@H](C)[C@@H](O)[C@H](N)[C@@H]2O)C[C@@H]2O[C@](O)(C[C@@H](O)C[C@@H](O)[C@H](O)CC[C@@H](O)C[C@@H](O)CC(=O)O[C@H]1C)C[C@H](O)[C@H]2C(=O)O` [AmB, amphotericin B, reference compound], in the series with C. albicans SN250, the “T50% (time required for 50% Erg extraction)” value turned out to be 0.92 h. In [2], the “ΔΔHErg (ΔHsterol – ΔHsterol-free)” value is -42.4 ± 11.2 µcal.
Turning to `C[C@@H]1[C@H](O)[C@@H](C)/C=C/C=C/C=C/C=C/C=C/C=C/C=C/[C@H](O[C@@H]2O[C@H](C)[C@@H](O)[C@H](N)[C@H]2O)C[C@@H]2O[C@](O)(C[C@@H](O)C[C@@H](O)[C@H](O)CC[C@@H](O)C[C@@H](O)CC(=O)O[C@H]1C)C[C@H](O)[C@H]2C(=O)O` [C2′epiAmB], the toxicity result (in the series on SH-SY5Y neural cells; in the series on human red blood cells; in the series on H9c2 myocardial cells; with K562 cells; in the series on HepG2 liver cells; in series [6]) was “no toxicity” each time. In addition, the Erg binding result in series [3] is “retained, albeit diminished, capacity to bind Erg”. Further, the Chol binding entry in [4] is recorded as “no binding”. The kidney injury biomarkers entry in series [5] (24 h after single IV 45 mg/kg dose) is reported as “do not elevate kidney injury biomarkers”. In series [5] (doses of ≥45 mg kg^−1, single IV, 24 h, 1:2 deoxycholate formulation), the renal biomarkers result is recorded as “no elevation of renal biomarkers”. In addition, the MIC is > 32 µM in the series with Aspergillus fumigatus 91 and 1 µM (≈ 0.924 µg/mL) in the series on Candida krusei. Moreover, the “T50% (time required for 50% Erg extraction)” value in the series on C. albicans SN250 turned out to be 2.75 h.
